CHO-K1 Ca antag – counter-screen for M1 antagonists: effect in parental CHO-K1 cells. ATP-induced calcium, Fluo-8 fluorescence. AID 602250. 360,000 tested, 0.6% active. inhibition, % at 3 µM;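 active = inhibition above a per-plate cutoff, the plate's mean sample inhibition plus 3 SD, cut at about 24% in these data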;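 note: 0% = DMSO plus EC80 ATP and 100% = DMSO alone without ATP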
CHRM5 agonist – CHRM5 agonism in calcium assay; P08912; CHO-K1 hM5 cells, Fluo-8 calcium fluorescence; 0% DMSO wells, 100% maximal acetylcholine response; activation, % at 3 µM; 360,000 tested, 0.19% active; AID 624037;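 active = activation above the run's mean over test compounds plus 3 SD, cut at about 23% in these data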;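 note: signal is peak over basal fluorescence ratio across the kinetic read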
Target sequence (P08912 whole entry, looked up): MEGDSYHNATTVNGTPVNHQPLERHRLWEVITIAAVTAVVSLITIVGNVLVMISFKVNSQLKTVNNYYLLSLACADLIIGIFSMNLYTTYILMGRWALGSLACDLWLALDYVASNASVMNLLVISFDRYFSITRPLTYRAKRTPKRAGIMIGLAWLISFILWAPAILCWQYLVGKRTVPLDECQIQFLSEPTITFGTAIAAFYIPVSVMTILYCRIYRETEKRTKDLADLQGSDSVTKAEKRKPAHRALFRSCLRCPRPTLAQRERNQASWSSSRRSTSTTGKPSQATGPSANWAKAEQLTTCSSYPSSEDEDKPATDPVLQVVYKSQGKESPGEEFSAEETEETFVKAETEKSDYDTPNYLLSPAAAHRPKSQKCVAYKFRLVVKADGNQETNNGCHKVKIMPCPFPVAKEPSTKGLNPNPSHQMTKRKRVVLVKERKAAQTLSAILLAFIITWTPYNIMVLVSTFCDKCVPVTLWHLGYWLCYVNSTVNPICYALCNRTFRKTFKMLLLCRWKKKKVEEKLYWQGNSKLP
M1 PAM parental – nonselective activator or artifact in parental CHO-K1 calcium assay | ATP EC20, Fluo-8 calcium fluorescence; 0% at ATP EC20, 100% at ATP max | activation, % at 3 µM | 360,000 tested, 0.02% active;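 active = activation above the run cutoff, the mean activation of all test compounds plus 3 SD, cut at about 40% in these data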;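 note: peak over basal fluorescence ratio in a 140 s read after ATP addition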
M1 ag parental – nonselective activator or artifact in parental CHO-K1 cells; Fluo-8 calcium fluorescence; scaled to maximal ATP response, vehicle zero; 360,000 tested, 0.48% active; AID 602248; activation, % at 3 µM; in the data active = activation above about 15%;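 note: untransfected CHO-K1 host cells lacking M1 receptor as counterscreen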
M5 PAM – CHRM5 positive allosteric modulation; 360,000 tested, 0.3% active; CHO-K1 hM5, Fluo-8 calcium, ACh EC20 PAM; 0% = ACh EC20, 100% = ACh EC100; activation, % at 3 µM; AID 624038; P08912;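 active = activation above the run cutoff, the mean activation of all test compounds plus 3 SD, cut at about 18% in these data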
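System – CHO-K1 hM5 cells · Compound – 3 µM, single dose · Incubation – compound preincubation 140 s before EC20 acetylcholine addition · Technique – Fluo-8 calcium fluorescence · Measure – Max/basal fluorescence ratio as % of EC20–EC100 ACh window · Benchmarks – low control EC20 acetylcholine (0%), high control EC100 acetylcholine (100%) · Replication – singlicate, one well per test compound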
M5 antag – CHRM5 antagonism in calcium assay; P08912; CHO-hM5 cells, Fluo-8 calcium fluorescence, ACh EC80; inhibition, % at 3 µM; 360,000 tested, 0.59% active; AID 624040;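 active = inhibition above a per-plate cutoff, the mean of that plate's test compounds plus 3 SD, cut at about 27% in these data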;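 note: 0% = acetylcholine EC80 with DMSO and 100% = DMSO without agonist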
Starred values were filed as active, the others as inactive. A selection: hits, their analogues and other compounds. The true share with any hit is near 1.7%.

SMILES	CHO-K1 Ca antag	CHRM5 agonist	M1 PAM parental	M1 ag parental	M5 PAM	M5 antag
CC(=O)c1cccc(CN(C)CC2CCCN(CCc3ccccc3C)C2)c1 (stereo unspecified)	3	-23	3	0	-33	81*
CCCCc1c(-c2ccccc2OC)ncn1CCc1ccccc1OC	9	4	-4	13	-23	15
O=C(NCC(c1ccco1)N1CCc2ccccc21)C(=O)Nc1ccccc1 (stereo unspecified)	25*	1	-19	0	-4	3
CC(C)N(CC#CC(O)(c1ccccc1)c1ccccc1)C(C)C	-8	-21	7	0	-32	96*
CN(C)CCCOC(=O)c1ccccc1Cl	-17	-10	27	2	-6	15
COc1ccc(CNc2nc(SCC(=O)NCc3ccco3)nc3ccccc23)cc1	-3	-3	15	16*	-3	-1
CN(C)c1ccc(C=Cc2nccc3ccccc23)cc1	25*	29*	-3	20*	-19	29*
CCc1ccc(N(C(=O)c2ccco2)C(C(=O)NC2CCCC2)c2ccncc2)cc1 (stereo unspecified)	-6	1	4	-1	0	3
CC(=O)Nc1ccc(NC(=O)C(C)OC(=O)CC2CCCC2)cc1 (stereo unspecified)	3	-2	-1	0	0	0
CC(=O)c1cc2c(cc1NC(=O)CCNC(=O)c1ccccc1Cl)OCO2	-12	3	20	1	5	-6
CCOC(=O)c1[nH]c2c(c1C)C(=O)CC(c1ccc(F)cc1)C2 (stereo unspecified)	34*	5	-13	1	-4	0
COc1ccc(/C(C)=N/NC(=O)c2ccc(CSc3nncn3C)cc2)cc1	9	-1	15	15*	0	-5
Cc1ccc(-c2c[n+](CC(=O)N3c4ccccc4Sc4ccccc43)c3n2CCC3)cc1	23	-8	-10	-1	-21	100*
O=C(Oc1ccc(-n2cnnn2)cc1)c1ccccc1	8	-4	-14	0	-5	6
Cc1ccc(CS(=O)(=O)c2ncc(Cl)c(C(=O)Nc3ccc(OC(F)F)cc3)n2)cc1	24*	-3	-28	-1	-3	11
CCCCCC[N+](C)(C)CCSSCC[N+](C)(C)CCCCCC	-14	-5	24	1	2	9
CC(=O)N1CCCC(C)(C(=O)Nc2ccc3oc(C)nc3c2)C1 (stereo unspecified)	27*	-1	-14	0	-1	1
CNC(=O)Nc1cccc(C(F)(F)F)c1	-6	0	15	1	4	-4
COc1cc(C2CC(=O)NC3=C2C(=O)CC(C)(C)C3)cc(OC)c1O (stereo unspecified)	2	-1	-8	0	8	27*
COC(=O)CCn1c(C)cc(C(=O)COc2ccccc2C(N)=O)c1C	4	12	6	18*	-27	19
CCCCCCCC[n+]1cccc2c3ccccc3ccc21	18	-14	0	3	-18	36*
COc1ccc(NC(=O)c2cccc(OC(F)F)c2)cc1Cl	-1	1	0	3	-7	-9
COCCOC(=O)C1=C(C)NC(=O)NC1c1cccc(F)c1 (stereo unspecified)	-2	2	-11	0	4	-4
CCOC(=O)/C(C(N)=NCCO)=C(/O)c1ccccc1	2	3	9	0	0	0
CCCOc1ccc(-c2c(C(=O)N/N=C/c3ccc(OC)cc3)nnn2-c2nonc2N)cc1	-10	3	16	0	3	-3
SMILES	CHO-K1 Ca antag	CHRM5 agonist	M1 PAM parental	M1 ag parental	M5 PAM	M5 antag
O=C1/C(=C/c2ccc(O)c(O)c2)SC(=S)N1Nc1ccccc1	18	23	-3	11	-16	22
CC1(c2ccccc2)NC(=O)N(CC(=O)Nc2ccc3c(c2)OCO3)C1=O (stereo unspecified)	-6	-3	14	1	-1	2
O=c1cc(N2CCc3ccccc3C2)[nH]c(=O)n1-c1ccccc1Cl	-11	3	28	1	0	-3
O=C(c1ccc2c(c1)OCO2)C1CCCN(C(=O)NCc2ccccc2)C1 (stereo unspecified)	-8	-1	13	1	-4	5
CC(=O)c1c(C)[nH]c(C(=O)CN2CCN(S(=O)(=O)c3ccccc3[N+](=O)[O-])CC2)c1C	-15	11	9	19*	-13	-3
c1ccc(CCNc2ccnc3cc4ccccc4cc23)cc1	13	-5	-2	9	-33	36*
O=C(C(Cl)Cl)N1CC2CCC(CC2)C1	-11	-9	12	0	18*	-9
CCSc1nsc(NC(=O)Nc2ccccc2Cl)n1	28*	7	-16	7	-16	5
Cc1ccc(CC2(C)C(=O)Nc3c(Cl)cccc32)cc1 (stereo unspecified)	-11	-2	13	0	-8	7
CC(=O)Nc1ccc(NC(=O)Cn2c(=O)n(-c3ccccc3)c(=O)c3oc4ccccc4c32)cc1	1	4	17	15*	9	-8
CN(CCn1ccnc1)C(=O)CC1C(=O)NCCN1Cc1ccccc1C(F)(F)F (stereo unspecified)	-10	-1	17	1	-3	10
CCc1nc2cc(NC(=O)C3(C)CCCN(C(C)=O)C3)ccc2o1 (stereo unspecified)	0	0	10	1	-5	10
CCCNc1c(NS(=O)(=O)c2cccs2)c(=O)oc2ccccc12	-17	-4	17	1	1	13
CCC(NC(=O)c1ccc2nc(Cc3ccc(OC)cc3)oc2c1)c1ccncc1 (stereo unspecified)	1	5	0	15*	-12	-1
Cc1ccc(C(=O)Nc2ccccc2N2CCN(C(=O)C(C)C)CC2)cc1C	29*	-7	-27	1	-29	5
Cc1cc(C)c2cc(CN(CCO)C(=O)Nc3ccc(F)cc3)c(=O)[nH]c2c1	26*	2	-7	0	2	-10
CCN1CCN(C(=O)c2cc(COc3ccc4ncccc4c3)on2)CC1	-4	8	14	11	-13	5
C/C(=N\NC(=O)c1ccc(CSc2nncn2C)cc1)c1ccc(Cl)cc1	-10	-3	20	1	3	-3
COc1cccc(OC)c1C(=O)Nc1ccccc1C(=O)N1CCOCC1	-7	-5	19	1	-13	33*
C=CCN1C(=O)CN=C1Nc1cc(C)cc(C)c1	0	-7	12	0	-3	-1
Cc1csc(SCC(=O)Nc2sc3c(c2C#N)CCC3)n1	12	0	-4	0	5	-3

Source: PubChem (The Scripps Research Institute Molecular Screening Center)
